Legend:
[1] = tested on: Plasmodium berghei NAT (atovaquone-resistant strain); assay: Hematological analysis of P. berghei NAT-infected mice; format: in vivo
Method in brief: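 Same P. berghei NAT-infected ICR-1 mouse model: 10^7 infected erythrocytes given i.p., test compound or control drug once daily for 4 days from 1 dpi. Blood was taken at 3, 6, 9 and 12 dpi and run on an automated blood cell counter for WBC, RBC, haemoglobin and hematocrit.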

[2] = tested on: Plasmodium berghei NAT (atovaquone-resistant strain); assay: 4-day suppression test in P. berghei NAT-infected ICR mice; format: in vivo
Method in brief: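 Female 7-week-old ICR-1 mice (6/group) infected i.p. with 10^7 P. berghei NAT-infected erythrocytes. Dosing began 1 dpi: test compound at 10, 20 or 30 mg/kg, once daily for 4 days. Controls were DHA 10, atovaquone 4 and chloroquine 10 mg/kg, given i.v. once daily for 4 days. Parasitemia was measured daily by FACS of tail blood. Weight and survival were recorded daily to 15 dpi.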

[3] = tested on: Plasmodium falciparum 3D7; format: cell-based; details: 3D7 (CQ Sensitive); relative to SKM13
[4] = tested on: eIF2α phosphorylation (ER stress response); assay: Western blotting of phosphorylated eIF2α in trophozoite lysates; format: cell-based, Plasmodium falciparum; details: trophozoites treated 90 min, Western blot
Method in brief: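 P. falciparum trophozoite cultures (5% hematocrit, 5% parasitemia) were plated 10–12 h, then drug-treated at 37 °C. Parasites were freed with 0.15% saponin, lysed in RIPA, run on 10% Bis-Tris SDS-PAGE and transferred to PVDF. Blots were blocked in 5% BSA and probed overnight at 4 °C with anti-phospho-eIF2α (1:1000), anti-eIF2α (1:3000) and anti-PfEF1α (5 μg/mL) as loading control. Detection used HRP secondaries and ECL.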

P. f K1 (CQ Resistant) = format: cell-based, Plasmodium falciparum; details: relative to SKM13
[5] = In vitro cytotoxicity in Vero cells; format: cell-based, African green monkey (Chlorocebus sp.); details: African green monkey, Vero cells (kidney epithelial cells), CC50, Vero cell, mean ± SD
Method in brief: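 Vero cells were pre-seeded 12 h, then exposed to serially diluted test compound or control drugs for 48 h. Viability was read with CellTiter 96 AQueous One reagent at 490 nm absorbance. CC50 was calculated from the concentration–response data.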

SMILES | WBC counts ([1]; 4 mg/kg, compared with infected untreated mice (WBC increased at 9 to 12 dpi)) | body weight ([2]; 4 mg/kg) | parasitemia density ([2]; 4 mg/kg i.v.) | survival rate ([2]; 4 mg/kg i.v. once a day for four days, 15 dpi, ICR mice n = 6) [%] | Relative SI [3] | phosphorylation of eIF2α [4] | Relative SI (P. f K1 (CQ Resistant)) | WBC counts, HCT and Hgb ([1]; 10 mg/kg, infected mice, 3-12 dpi) | body weight ([2]; 10 mg/kg) | parasite density (parasitemia) ([2]; 10 mg/kg i.v., all observation period, p < 0.001) | CC50 at 48 h [5] [µM]
O=C1C(O)=C([C@H]2CC[C@H](c3ccc(Cl)cc3)CC2)C(=O)c2ccccc21 [Atovaquone] | same pattern of haematological result | decreased | did not suppress parasitemia density | 33 |  |  |  |  |  |  | 
CCN(CC)CCCC(C)Nc1ccnc2cc(Cl)ccc12 (centres unmarked) [Chloroquine] |  |  |  |  | 20.93 | did not increase phosphorylation of eIF2α | 7.81 | did not affect | maintained normal mouse body weight | significantly reduced | 120 ± 16.4
C[C@H]1[C@@H](O)O[C@@H]2O[C@@]3(C)CC[C@H]4[C@H](C)CC[C@@H]1[C@@]24OO3 [DHA, Dihydroartemisinin] |  |  |  |  | 4.84 |  | 3.97 |  |  |  | 31.3 ± 8.94

From article PMC9771833 (International Journal for Parasitology: Drugs and Drug …, 2022)
